This is one part of a sample in which hits are shown more often than they occur.
Jurkat NFkB inh: inhibitors of induced NF-kB luciferase reporter, primary screen, TCR NF-kB activation inhibitor project, cell-based, luminescence, uHTS; Jurkat, PMA/ionomycin-induced NF-kB luciferase reporter; inhibition, % at 4 µM; hit rate 0.53% among 330,000; AID 435003, 2010; in the data active means inhibition above about 50%
XBP1 UPR activ: activators of adaptive XBP1 UPR arm, primary screen, cell-based, CHO-XBP1 luciferase reporter, luminescence, uHTS. IRE1-XBP1 UPR activation; percent of tunicamycin response, DMSO as zero. activation, % at 20 µM. hit rate 0.33% among 330,000. AID 463104, 2010;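 active means versus positive control, 20 µM dose yields 30% or more activation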;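 further: 100% = tunicamycin at 10 µg/mL and 0% = DMSO only wells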
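incubation = overnight seeding at 37 °C, 6 h compound treatment at 37 °C | assay system = CHO-XBP1 cells stably carrying IRE1-XBP1-driven luciferase reporter | input = 1000 cells per well | detection = luciferase luminescence | dosing = single point, 20 µM final compound, 1% DMSO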
697 NFkB inh: inhibitors of PMA/ionomycin-induced NF-kB reporter, 697 cells, primary screen, B-cell NF-kB inhibitor project, cell-based, luminescence, uHTS. 697 B-cell NF-kB luciferase reporter, 16 h. inhibition, % at 4 µM. hit rate 0.33% among 330,000. AID 435022, 2010; in the data active means inhibition above about 35%
UPR CHOP act: activators of apoptotic CHOP UPR arm, primary screen, cell-based, CHO-CHOP luciferase reporter, luminescence, uHTS. UPR activation; percent of tunicamycin response over DMSO baseline. activation, % at 10 µM. hit rate 0.34% among 330,000. AID 449763, 2010;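 active means at 10 µM dose, activation of 40% or more, normalized to positive control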;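 further: 100% = tunicamycin at 10 µg/mL and 0% = DMSO alone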
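Dosing – one dose, 10 µM in 0.5% DMSO · System – CHO-CHOP cells, stable luciferase reporter of PERK-eIF2a-CHOP signalling · Input – 500 cells/well · Control set – tunicamycin 10 µg/mL final as positive, DMSO-only wells as negative · Timing – 6 h compound treatment, 37 °C · Measure – % activation vs tunicamycin · Technique – luminescence read with Steady-Glo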
CHOP inhibitor: inhibitors of CHOP promoter induction, primary screen, cell-based, unfolded protein response, luciferase reporter; inhibition, % at 10 µM; CHO-K1 CHOP-promoter luciferase, tunicamycin-induced, 15-18 h; hit rate 3.8% among 220,000;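 active means compounds that reduced the stress-induced luciferase reporter signal by more than about 70% of percent inhibition, limit read from the data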;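 further: 0% = tunicamycin plus vehicle and 100% = wells without tunicamycin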
* = called active by the depositor; . = no result shown.

SMILES | Jurkat NFkB inh | XBP1 UPR activ | 697 NFkB inh | UPR CHOP act | CHOP inhibitor
Cc1cccc(C)c1NS(=O)(=O)c1ccc(NC(=O)c2ccc(Cl)c([N+](=O)[O-])c2)cc1 | -3 | 0 | 1 | 1 | 73*
O=C(Nc1ccc(Cl)cc1)Nc1ccccc1C(=O)O | -12 | -5 | -178 | -3 | -18
Cc1ccc(S(=O)(=O)NC2CCCCC2)cc1 | 7 | -1 | 21 | 2 | .
Cc1ccc(OC(=O)COc2ccccc2C)cc1 | 5 | 3 | 9 | 1 | .
Cc1ccc(NC(=O)c2cc(N3C(=O)C=CC3=O)ccc2N2CCOCC2)cc1 | . | . | . | . | 109*
CCc1ccc(-c2nc(CS(=O)CC(=O)NCc3cccnc3)c(C)o2)cc1 (centres undefined) | 2 | 1 | 0 | -2 | 70
CC1=C(C(=O)OC2CCCCC2)C(c2cccs2)n2c(nc3ccccc32)N1 (centres undefined) | 11 | 3 | 5 | 2 | 84*
S=C(c1ccc(-c2ccccc2Cl)o1)N1CCOCC1 | -39 | 3 | -39 | 4 | 71*
CCCCCCc1cc2cc(C(=O)OCC)c(=O)oc2cc1O | 1 | 2 | 7 | 1 | 22
O=[N+]([O-])c1cccc(S(=O)(=O)Nc2nc3ccccc3nc2Nc2cccc(S(=O)(=O)N3CCCCC3)c2)c1 | . | . | . | . | 82*
Cc1ccc(C(C)C)c(OCC(=O)N/N=C/c2cccn2C)c1 | 13 | -4 | -15 | 1 | 96*
CC(c1ccco1)N(C(=O)c1ccc(C#N)cc1)c1ccccn1 (centres undefined) | -10 | 5 | 15 | -2 | 11
Cc1ccc(Cc2nnc(SCC(=O)Nc3ccccc3)n(N)c2=O)cc1 | 6 | -5 | 10 | 1 | .
CCOc1ccc(NC(=O)CN2C(=O)COc3ccc(Cl)cc32)cc1 | 1 | 2 | 7 | 0 | 76*
CC(=O)c1sc(N/N=C\c2cccc(Br)c2)nc1C | -14 | -1 | -3 | 3 | 81*
Oc1cccc(C(O)CNCc2ccc(-c3ccccc3)cc2)c1 (centres undefined) | 17 | 2 | 3 | 3 | 9
O=[N+]([O-])c1ccc(Cl)c(S(=O)(=O)Nc2ccc(S(=O)(=O)N3CCOCC3)cc2)c1 | 5 | -4 | 16 | 1 | .
CCOC(=O)C1=C(N)N2C(=O)C(C)SC2=C(C(=O)OC)C1c1ccccc1OC (centres undefined) | 1 | -3 | 1 | 8 | 82*
CCn1c(SCc2nc3scc(-c4ccccc4)c3c(=O)[nH]2)nnc1-c1ccc(Cl)cc1 | -1 | 1 | -16 | -1 | 93*
CSc1ccccc1NC(=O)COc1ccc(Cl)cc1C | -14 | 4 | -13 | 3 | 83*
O=C(N/N=C/c1cccc(Oc2ccccc2)c1)c1cccc(Br)c1 | 3 | -5 | -8 | 0 | 29
COc1cccc(-c2nn(-c3ccccc3)cc2CNC(C)Cn2cncn2)c1 (centres undefined) | 3 | -2 | 5 | -1 | -6
COc1ccc(C(O)Cc2nccn2C)cc1 (centres undefined) | 0 | 0 | 9 | 0 | .
COc1ccc(Cl)cc1S(=O)(=O)N(C)CC(=O)NCc1ccccn1 | 1 | -5 | -6 | 0 | .
CC1=CC(C)(C)N2C(=O)C3(C(C#N)=C(N)Oc4cc(O)ccc43)c3c(C)c(C)cc1c32 (centres undefined) | -2 | 4 | 13 | 1 | 96*
SMILES | Jurkat NFkB inh | XBP1 UPR activ | 697 NFkB inh | UPR CHOP act | CHOP inhibitor
COc1ccc(C2SCC(=O)N2CC23CC4CC(CC(C4)C2)C3)cc1 (centres undefined) | 10 | 0 | -10 | 0 | 86*
CC(C)(C)c1cc(NC(=O)CCSc2nnc3ccccn23)cc(C(C)(C)C)c1 | 0 | -3 | -38 | 2 | 88*
N#Cc1nc(COc2ccc(Br)cc2)oc1N1CCN(Cc2ccccc2)CC1 | . | . | . | . | 74*
O=C(NC1CCCCCC1)C1CCC(CNS(=O)(=O)c2ccc(Br)s2)CC1 (centres undefined) | -8 | -3 | -13 | -1 | 95*
CC1CCC(C(C)C)C(OC(=O)COC(=O)c2ccc(=O)[nH]c2)C1 (centres undefined) | 3 | -2 | -14 | 0 | 63
Cc1ccccc1-c1nc(P(=O)(c2ccccc2)c2ccccc2)c(N2CCOCC2)o1 | -4 | -1 | -14 | 1 | 11
CC(=O)OCCNc1cc(Sc2nc3ccccc3[nH]2)c2nonc2c1[N+](=O)[O-] | . | . | . | . | 107*
